A selection: hits, their analogues and other compounds. The true share with any hit is near 2.9%.
Cneo AK release: Cryptococcus neoformans cell lysis inducers, primary screen, AK release luminescence, single concentration; C. neoformans lysis, adenylate kinase release luminescence, 4 h; normalised: neutral wells 0, clomiphene wells 100; lysis activity, % at 15 µM; hit rate 0.2% among 360,000;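 active = mean lysis activity across replicates of at least 80%, whatever share of replicates individually reach that level; inactive = mean lysis activity below 80%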
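read-out = cell lysis signal | test system = log-phase Cryptococcus neoformans yeast cells | input = cells at 5 × 10^6 per mL | medium = fresh YPD growth medium | signal = luminescent adenylate kinase detection reagent | timing = 4 h at 37 °C static, read 1 h later | dosing = single dose | controls = Clomiphene as positive lysis control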
Ecoli rRNA inh: reduced GFP signal of wild-type E. coli, primary screen, bacterial rRNA inhibitor project, GFP/RFP fluorescence, OD600, single point. E. coli WT GFP vs humanized-ribosome RFP mutants, 24 h; hits give low values; DMSO median 0, no signal -100. GFP signal change (wild-type ribosome), % (test concentration not listed). hit rate 1.6% among 350,000;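 active = significant combined selectivity score with lowered wild-type GFP, culture density cut under 30%, mutant RFP and density less affected; inactive = any of these conditions unmet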
Vif imaging: HIV Vif self-association inhibitors, primary screen, imaging, HEK293T, single point; inhibition, % at 7.49 µM; hit rate 0.35% among 340,000; HEK293T cells, Vif self-association by quenched fluorescence, 24 h; in the data active = inhibition above about 50%, passing the limit was not always enough
PglD inh: C. jejuni PglD acetyltransferase inhibitors, primary screen, biochemical, DTNB colorimetric, single point | UDP-N-acetylbacillosamine N-acetyltransferase PglD (Campylobacter jejuni) | purified PglD enzyme, DTNB colorimetric CoA detection | inhibition, % at 12.5 µM | hit rate 0.098% among 360,000 | AID 602405, 2012; in the data active = inhibition above about 16%, passing the limit was not always enough
FGF22 binding: binders of human FGF22 protein, primary screen, FGF22 synaptogenesis inhibitor project, biophysical, thermal shift, single point | activity (Tm shift, normalised), % at 9.99 µM | hit rate 1.5% among 340,000 | AID 651658, 2012 | recombinant FGF22 thermal shift, SYPRO orange fluorescence; percent of sucrose octasulfate shift, DMSO zero;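 active = mean Tm shift, scaled 0 neutral to 100 positive control, at about 1.3% or above, every replicate too, limit read from the data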
Target sequence (Q9HCT0 whole entry, looked up): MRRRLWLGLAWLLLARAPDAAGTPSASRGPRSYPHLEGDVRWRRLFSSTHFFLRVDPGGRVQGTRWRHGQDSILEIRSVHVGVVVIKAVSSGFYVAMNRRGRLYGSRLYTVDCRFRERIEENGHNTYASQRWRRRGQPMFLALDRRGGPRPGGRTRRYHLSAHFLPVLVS
PGC1a acetyl inh: inhibitors of PGC1a acetylation signal, primary screen, cell-based, U2OS, AlphaScreen, inhibitor mode; AID 651687, 2012; AlphaScreen anti-acetyl-lysine; with virally co-expressed GCN5 acetyltransferase; inhibition, % at 15.6 µM; hit rate 0.17% among 350,000;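 active = every replicate shows inhibition of at least 40%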;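 note: 0% = neutral control wells and 100% = positive control wells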
* marks the source's active call; other numbers are inactive results; . = not tested or not shown.

SMILES	Cneo AK release	Ecoli rRNA inh	Vif imaging	PglD inh	FGF22 binding	PGC1a acetyl inh
CC(C)COc1ccc(C(=O)NC(Cc2c[nH]c3ccccc23)C(=O)NN)cc1 (configuration not stated)	.	-35*	10	.	0	4
CCCNC(=O)N(C)C[C@@H]1Oc2cc(-c3ccccc3F)ccc2S(=O)(=O)N([C@H](C)CO)C[C@@H]1C	8	-7	.	2	0	-9
O=C(CSc1nnc2ccccn12)NNC(=O)c1ccc(Cl)cc1	-1	17	23	1	0	3
O=C(COC(=O)c1cccc(F)c1)Nc1cccc(S(=O)(=O)N2CCOCC2)c1	-1	2	-1	5	0	-2
CCCn1nnnc1SCC(=O)N1CCCCC1	7	9	57*	5	0	.
O=[N+]([O-])c1cc(-c2ccc(/C=N\n3cnnc3)o2)cc([N+](=O)[O-])c1	0	1	121*	-4	0	.
Cc1noc(C)c1S(=O)(=O)Nc1ccc2c(c1)C(=O)N([C@H](C)CO)C[C@@H](C)[C@@H](CN(C)S(=O)(=O)c1cn(C)cn1)OCCCC[C@H](C)O2	0	2	.	-1	-1	3
CC(c1ccon1)N(C)C(=O)c1ccc2nc(Cc3cccc(Cl)c3)oc2c1 (configuration not stated)	-2	-28*	7	-4	0	-18
CCC(=O)N1CCC2(CC1)CN(Cc1cc(F)ccc1F)[C@H](CO)c1c2c2ccc(OC)cc2n1C	.	2	.	.	0	-5
N#Cc1ccccc1OCC(=O)Nc1cccc(S(=O)(=O)N2CCCC2)c1	.	-9	0	.	0	-1
CCN(C(=O)COC(=O)c1ccc(Cl)c(S(=O)(=O)N2CCCCC2)c1)C1CCS(=O)(=O)C1 (configuration not stated)	-1	1	7	0	0	-4
O=C(NNS(=O)(=O)c1cccc(Cl)c1)c1cc(-c2ccc(F)cc2)nc2ccccc12	0	-19*	0	-3	1	-4
O=C(C[C@H]1C=C[C@H](NC(=O)Nc2cccc(F)c2)[C@@H](CO)O1)NCC1CC1	2	1	.	1	0	5
O=C(N/N=C/c1ccccn1)c1ccc(NC(=O)c2ccc(F)cc2)cc1	0	-10	-5	-3	0	-6
CC(=O)c1c(O)cc(C)n(-c2ccc(F)cc2)c1=O	.	.	24	.	44*	7
O=C(COc1ccc(C(=S)N2CCOCC2)cc1)Nc1ccccc1C(F)(F)F	.	-7	8	.	44*	.
O=C(COC(=O)Cc1ccc(Cl)cc1)NCc1ccc(F)cc1	0	-4	-8	1	0	-1
Cc1cc(Cl)ccc1OCCCC(=O)N1CCCc2ccccc21	4	-30*	-4	0	0	1
COc1cc(O)c(CC=C(C)C)c(O)c1C(=O)CCc1ccc(O)cc1	-8	.	-10	1	1	-23
CCC(=O)N1[C@H](C(=O)Nc2ccccc2)[C@@H](CO)[C@@H]2Cn3c(ccc(-c4ccncc4)c3=O)[C@@H]21	99*	2	.	3	0	5
CCOc1cc(NC(=O)Nc2ccc(F)cc2)c(OCC)cc1NC(=O)CC	0	-38*	5	-12	0	.
Cc1nc(C(C)N(C)Cc2nc(-c3ccc4c(c3)OCO4)no2)c(C)s1 (configuration not stated)	.	-14	-2	.	0	97*
C[C@H](CO)N1C[C@H](C)[C@@H](CN(C)C(=O)c2ccccc2)OCCCC[C@H](C)Oc2ccc(NC(=O)NC3CCCCC3)cc2C1=O	9	-4	.	0	0	9
O=C(C[C@H]1C[C@@H]2c3cc(NC(=O)NC4CCCC4)ccc3O[C@@H]2[C@H](CO)O1)NCCc1ccccc1	5	4	.	-1	0	0
O=C(COC(=O)Cc1cccs1)Nc1ccccc1F	-1	.	16	-5	.	0
SMILES	Cneo AK release	Ecoli rRNA inh	Vif imaging	PglD inh	FGF22 binding	PGC1a acetyl inh
CC1=C(C(=O)Nc2ccccc2)C(c2ccco2)NC(=O)N1 (configuration not stated)	1	.	26	2	.	2
Cc1ccc(S(=O)(=O)N[C@@H]2C=C[C@H](CC(=O)NCc3ccncn3)O[C@@H]2CO)cc1	-3	2	.	-3	0	4
C[C@H](CO)N1C[C@H](C)[C@@H](CN(C)S(=O)(=O)c2ccc(Cl)cc2)Oc2c(NS(=O)(=O)c3ccc(F)cc3)cccc2C1=O	127*	0	.	-1	0	-6
Cc1ccc(S(=O)(=O)N2CCCCC2)cc1NC(=O)COc1ccccc1F	1	4	4	4	43*	.
O=C1c2ccc3c4c(ccc(c24)C(=O)N1NC(=O)C(F)(F)F)CC3	.	.	9	.	.	.
Cc1ccc(-c2ccc3c(c2)O[C@H](CN(C)C(=O)Nc2ccc(F)cc2)[C@H](C)CN([C@@H](C)CO)S3(=O)=O)cc1	1	-4	.	1	0	5
O=C(Cc1ccccn1)N1CC2(C1)[C@H](c1ccccc1)[C@@H](CO)N2C(=O)c1ccncc1	.	8	.	.	0	-3
COc1ccccc1CN1C[C@@H]2C[C@@H](c3ccc(Cl)cc3)N3CCC[C@@]23C1=O	-13	-22	4	1	43*	17
CN1/C(=C\C(=O)Nc2ccc(Cl)cc2)C(C)(C)c2ccccc21	.	-41	2	.	44*	.
Cc1ccc(C2C(C#N)=C3N=C(N)c4ccccc4N3C3=C2C(=O)CCC3)cc1 (configuration not stated)	0	-31	-3	1	0	-10
COc1cccc(S(=O)(=O)N2CCCCN3[C@H](CO)[C@H](c4ccc(C5=CCCCC5)cc4)[C@H]3C2)c1	45	-32*	.	3	.	-9
COc1ccc(NC(=O)Nc2ccc3c(c2)C(=O)N([C@@H](C)CO)C[C@H](C)[C@H](CN(C)C(=O)Nc2ccc(OC)cc2)OCCCC[C@H](C)O3)cc1	1	-2	.	12	1	-16
COc1ccc2c3c([nH]c2c1)[C@H](CO)N(C(=O)NC(C)C)CC31CCN(C(=O)NC(C)C)CC1	.	2	.	.	0	.
Cn1c(C(=O)O)c(CC(=O)N2CCC(Cc3ccccc3)CC2)c2ccccc21	2	-26*	-3	-2	0	7
CN1C(=O)c2cc(NC(=O)c3cccc(Cl)c3)ccc2OC[C@H]2O[C@@H](CC(=O)NC3CCCCC3)CC[C@H]21	-2	-7	.	0	1.4*	-2
CC(C)NC(=O)Nc1ccc2c(c1)C(=O)N([C@@H](C)CO)C[C@@H](C)[C@@H](CN(C)S(=O)(=O)c1ccc(Cl)cc1)OCCCC[C@@H](C)O2	102*	-4	.	-1	0	-6

Source: PubChem BioAssay (Broad Institute)
